Data on 4 compounds can be found in publication PMC6379907 (Advanced biosystems, 2018).

Data set [1] deals with S. aureus USA300.
Data set [2] relates to S. aureus USA300. Briefly: Membrane permeation, propidium iodide probe. The following applies: peptides at 3.1 μM; antibiotics at their MIC values. In kind it is cell-based, Staphylococcus aureus. A digest of the protocol:
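Serially diluted test compound was combined with propidium iodide (20 μM) and bacteria in TSB at final OD600 ~0.1. Incubated at 37°C with shaking at 100 rpm. Fluorescence (ex 584 nm, em 620 nm) was read every 5 min for 2 h. Each condition was run in duplicate.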

A further data set relates to chymotrypsin. The following applies: cited from earlier work.
The subject of another data set is fungal protease K. The following applies: cited from earlier work.
Setting [3] is: S. aureus USA300, MIC values used in Figure 9B.

Where two headings read alike, the source gives them in different places.

Regarding `CCCCCCCCCC(=O)N[C@@H](Cc1c[nH]c2ccccc12)C(=O)N[C@H](CC(N)=O)C(=O)N[C@@H](CC(=O)O)C(=O)N[C@@H]1C(=O)NCC(=O)N[C@@H](CCCN)C(=O)N[C@@H](CC(=O)O)C(=O)N[C@H](C)C(=O)N[C@@H](CC(=O)O)C(=O)NCC(=O)N[C@H](CO)C(=O)N[C@@H]([C@H](C)CC(=O)O)C(=O)N[C@@H](CC(=O)c2ccccc2N)C(=O)O[C@@H]1C` [daptomycin], in the data set with S. aureus USA300 [1] (USA300, 20 h), the MIC of antibiotics came out at 0.78 µM.

With `CO[C@H]1/C=C/O[C@@]2(C)Oc3c(C)c(O)c4c(O)c(cc(O)c4c3C2=O)NC(=O)/C(C)=C\C=C\[C@H](C)[C@H](O)[C@@H](C)[C@@H](O)[C@@H](C)[C@H](OC(C)=O)[C@@H]1C` [rifamycin], in the data set with S. aureus USA300 [1] (setting [3]), the MIC of antibiotics came to 0.2 µM. Further, in the data set on S. aureus USA300 [2], the “membrane permeation of S. aureus USA300 (PI fluorescence)” value was “no membrane permeation”.

For `CN[C@H](CC(C)C)C(=O)N[C@H]1C(=O)N[C@@H](CC(N)=O)C(=O)N[C@H]2C(=O)N[C@H]3C(=O)N[C@H](C(=O)N[C@H](C(=O)O)c4cc(O)cc(O)c4-c4cc3ccc4O)[C@H](O)c3ccc(c(Cl)c3)Oc3cc2cc(c3O[C@@H]2O[C@H](CO)[C@@H](O)[C@H](O)[C@H]2O[C@H]2C[C@](C)(N)[C@H](O)[C@H](C)O2)Oc2ccc(cc2Cl)[C@H]1O` [vancomycin], the MIC of antibiotics with S. aureus USA300 [1] (setting [3]) came to 0.78 µM. Also, in the data set on S. aureus USA300 [2], the “membrane permeation of S. aureus USA300 (PI fluorescence)” value was “no membrane permeation”.

For the compound “GF-17: synthetic peptide of LL-37 residues 17–32 plus an extra N-terminal glycine (FKRIVQRIKDFLRNLV; extra N-terminal glycine)”, the resistance to chymotrypsin entry in the data set with chymotrypsin is on record as “but not GF-17, is resistant”. Moreover, the “resistance to fungal protease K” value in the data set with fungal protease K was “but not GF-17, is resistant”.
